SMILES strings stand for the structures. Activity calls are given as the source filed them. The calls are words filed in the database; no cut-off is given here.

For data set [1], the system named is Rattus norvegicus. Briefly: Antihypertensive activity in spontaneously hypertensive rat assessed as reduction in diastolic arterial pressure at 80 mg/kg, po up to 24 hrs. The format is functional, organism-based. On the set-up: dose 80 mg/kg. The note with it: Artery. In outline:
(§1)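 Spontaneously hypertensive rats received a single oral dose of 40 or 80 mg/kg. Systolic, diastolic and mean arterial pressure were recorded from 0 to 24 h after dosing, with heart rate monitored in parallel. Data are given as mean ± SEM (n = 8), and significance was tested against the respective control (p < 0.05, p < 0.01).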

Data set [2] deals with Rattus norvegicus. Briefly: Antihypertensive activity in spontaneously hypertensive rat assessed as reduction in mean arterial pressure at 80 mg/kg, po up to 24 hrs. Particulars: Artery. The arrangement: dose 80 mg/kg. Type of data set: functional, organism-based. In outline:
as §1

Data set [3] has as its system Rattus norvegicus. Kind of data set: Toxicity in spontaneously hypertensive rat assessed as change in basal heart rate at 50 mg/kg, po measured up to 24 hrs. The format is organism-based. On the set-up: dose 50 mg/kg, route oral. Particulars: in vivo.
Data set [4] deals with Rattus norvegicus. Kind of data set: Antihypertensive activity in spontaneously hypertensive rat assessed as reduction in systolic arterial pressure at 80 mg/kg, po measured up to 24 hrs. The format is functional, organism-based. The arrangement: dose 80 mg/kg. Particulars: Artery. In outline: as §1
Data set [5] relates to Rattus norvegicus. Briefly: Antihypertensive activity in spontaneously hypertensive rat assessed as reduction in diastolic arterial pressure at 80 mg/kg, po at 6 hrs. Type of data set: functional, Artery. On the set-up: scale not given: the % may be the effect or the level left. In outline:
as §1

Data set [6] concerns Rattus norvegicus. Kind of data set: Antihypertensive activity in spontaneously hypertensive rat assessed as reduction in systolic arterial pressure at 40 mg/kg, po measured up to 24 hrs. Type of data set: functional, organism-based. On the set-up: dose 40 mg/kg. The note with it: Artery. In outline: as §1
Data set [7] has as its system Rattus norvegicus. Briefly: Antihypertensive activity in spontaneously hypertensive rat assessed as reduction in diastolic arterial pressure at 40 mg/kg, po at 6 hrs. The format is functional, organism-based. The arrangement: dose 40 mg/kg. The note with it: Artery. In outline:
as §1

Consider `CC1OCc2c(ccc(O)c2O)C1=O` (racemic), for which the result in the data set with Rattus norvegicus [1], in the data set on Rattus norvegicus [2] and in the data set on Rattus norvegicus [4] was Active. In addition, the Activity entry in the data set with Rattus norvegicus [3] is listed as “Non-toxic”.

Take `C[C@@H]1OCc2c(ccc(O)c2O)C1=O`: the outcome in the data set on Rattus norvegicus [1], in the data set on Rattus norvegicus [2] and in the data set on Rattus norvegicus [4] was Active. For the same molecule, the Activity entry in the data set with Rattus norvegicus [3] is “Non-toxic”.

As to `C[C@H]1OCc2c(ccc(O)c2O)C1=O`, the result with Rattus norvegicus [1], in the data set with Rattus norvegicus [2] and in the data set with Rattus norvegicus [4] was Active. Besides, the values for the Activity in the data set with Rattus norvegicus [5] and in the data set on Rattus norvegicus [3] were 30% and “Non-toxic”, respectively.

Turning to `C[C@H](CS)C(=O)N1CCC[C@H]1C(=O)O`, the outcome in the data set on Rattus norvegicus [6] and with Rattus norvegicus [7] was Active.
